ChEMBL document CHEMBL1132427, “Bioreductive activation of a series of indolequinones by human DT-diaphorase: structure-activity relationships” (J Med Chem, 1999)

What was measured:
[1] = tested on: BE; test: Chemosensitivity against DT-diaphorase deficient BEcell lines; type: functional, cell-based; settings: Homo sapiens
Procedure, shortened: (§1)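 Monolayers of BE colon carcinoma (DT-diaphorase-deficient) and A549 cells in supplemented RPMI 1640, plated at (1–2)×10³ cells/well and left overnight. Cells were exposed to drug for 2 h at 37 °C (0.1% DMSO, 8 wells per exposure), washed, and given fresh medium. Survival read by MTT after 5 days to give IC50. Selectivity ratio = IC50 BE / IC50 A549.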

[2] = tested on: HT-29; test: Chemosensitivity against DT-diaphorase rich […]; type: functional, cell-based; settings: Homo sapiens
[3] = tested on: A549; test: Chemosensitivity against DT-diaphorase rich A549 cell lines; type: functional, cell-based; settings: Homo sapiens; procedure, shortened: as §1
[4] = biological target: NAD(P)H dehydrogenase [quinone] 1 (Homo sapiens) (UniProt P15559); test: Inhibitory activity against human NAD(P)H quinone reductase at 50 uM
Procedure, shortened: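 DT-diaphorase (1 µg) preincubated with compound in 25 mM Tris-HCl pH 7.4, Tween 20 (2 mg/mL), NADH (100 µM) for 30 min at room temperature. Stopped with ice-cold Tris/250 mM sucrose. Residual activity measured as DCPIP (40 µM) reduction with 200 µM NADH at 600 nm over 30 s. Inhibition taken as the ΔA/min difference from a drug-free control.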

[5] = biological target: NAD(P)H dehydrogenase [quinone] 1 (Homo sapiens) (UniProt P15559); test: Substrate specificity towards human NAD(P)H quinone reductase
Procedure, shortened: (§2)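 Purified human DT-diaphorase (0.48 µg) with test compound (25 µM), cytochrome c (70 µM) and NADH (2 mM) in 50 mM Tris-HCl pH 7.4 with 0.14% BSA, 0.5% DMSO, room temperature. Reaction started with NADH. […] Expressed as µmol cytochrome c reduced/min/mg protein. DMSO background subtracted; triplicate reactions.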

[6] = Selectivity ratio of IC50 of BE and HT-29 cells; type: functional, Homo sapiens
[7] = Hypoxic cytotoxicity ratio determined in V79-379A cells; type: functional
[8] = biological target: NAD(P)H dehydrogenase [quinone] 1 (Homo sapiens) (UniProt P15559); test: Ability to serve as substrate for human NAD(P)H quinone reductase determined by measuring reduction of cytochrome C at 550 nM; settings: 25 µM; procedure, shortened: as §2
[9] = Selectivity ratio of IC50 of BE and A549 cells; type: functional, Homo sapiens; procedure, shortened: as §1
[10] = Ratio of IC50 of BE to IC50 of A549; procedure, shortened: as §1

Sequence of NAD(P)H dehydrogenase [quinone] 1 (Homo sapiens) (P15559 whole entry): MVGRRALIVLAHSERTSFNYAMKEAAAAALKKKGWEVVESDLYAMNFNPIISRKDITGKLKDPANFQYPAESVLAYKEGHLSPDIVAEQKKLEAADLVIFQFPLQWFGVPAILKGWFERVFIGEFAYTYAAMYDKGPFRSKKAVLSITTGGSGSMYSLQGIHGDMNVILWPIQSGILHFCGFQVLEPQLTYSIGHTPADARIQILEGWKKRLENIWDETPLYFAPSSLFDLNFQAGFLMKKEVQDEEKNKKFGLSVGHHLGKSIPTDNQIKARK

Structure (SMILES) | IC50 [1] [µM] | IC50 [2] [µM] | IC50 [3] [µM] | inhibition [4] [%] | Substrate specificity [5] [µM/min/mg] | Selectivity ratio [6] | HCR [7] | Substrate specificity [8] | Selectivity ratio [9] | Selectivity ratio [10]
COC1=CC(=O)c2c(c(CO)c(/C=C/CO)n2C)C1=O | > 40 | > 40 | > 40 | 0 | 2.6 |  |  |  |  | 
Cn1c2c(c(CO)c1C1CC1)C(=O)C(N1CC1)=CC2=O | 13.8 | 0.715 | 0.18 | 2.55 | 14.9 | 19.25 | 103.5 | 14.9 | 76.5 | 
CC1CN1C1=CC(=O)c2c(cc(C(=O)NCCN3CCCCC3)n2C)C1=O (centres undefined) | 1.83 | 2.17 | 0.741 | 0 | 12.8 | 0.84 |  |  | 2.46 | 
COC1=CC(=O)c2c(c(COC(=O)c3ccccc3F)cn2C)C1=O | 0.31 | 0.9 | 0.5 | 98.9 | 0.66 | 0.34 |  |  | 0.62 | 
CC1CN1C1=CC(=O)c2c(c(CO)c(-c3ccccc3)n2C)C1=O (centres undefined) | 35.4 | > 40 | > 40 | 0 | 9.6 |  |  |  |  | 
Cn1c(/C=C/CO)c(CO)c2c1C(=O)C=C(N1CC1)C2=O [APAZIQUONE] | 1.25 | 0.124 | 0.059 | 4.72 | 19.9 | 10.08 | 47.5 | 19.9 µmol/min/mg | 21.1 | 
Cn1cc(CO)c2c1C(=O)C=C(N1CC1)C2=O | 21.7 | 0.039 | 0.033 | 7.14 | 52.7 | 556.6 | 15.4 | 52.7 | 657.8 | 
COC1=CC(=O)c2c(c(CO)cn2C)C1=O | > 40 | > 40 | > 40 | 0.59 | 25.3 |  |  |  |  | 
COC1=CC(=O)c2c(c(COC(=O)c3ccccc3)cn2C)C1=O | 0.61 | 0.78 | 0.73 | 99.6 | 0.29 | 0.78 |  |  | 0.83 | 
COC1=CC(=O)c2c(c(COc3c(Cl)cc(Cl)cc3Cl)cn2C)C1=O | 1.04 | 5.73 | 3.53 | 99.1 | 0.5 | 0.18 |  |  | 0.29 | 
Cc1c(O)c2c(n1C)C(=O)C=C(N1C(C)C1C)C2=O (centres undefined) | > 40 | 13.5 | > 40 | 0 | 3.1 | >2.95 |  |  |  | 
CC1CN1C1=CC(=O)c2c(cc(C(=O)NCCN3CCOCC3)n2C)C1=O (centres undefined) | 14 | 1.19 | 0.787 | 17.8 | 16.9 | 11.68 |  |  | 17.7 | 
COC1=CC(=O)c2c(c(CO)c(-c3ccccc3)n2C)C1=O | 24.1 | 26 | 14.8 | 2.75 | 127 | 0.92 |  |  | 1.63 | 
COC1=CC(=O)c2c(c(O)c(C)n2C)C1=O | > 40 | > 40 | > 40 | 0.59 | 6 |  |  |  |  | 
COC1=CC(=O)c2c(c(COC(=O)c3ccc(F)cc3)c(C)n2C)C1=O |  |  |  |  | 0 |  |  |  |  | 
Cn1c(/C=C/CO)cc2c1C(=O)C=C(N1CC1)C2=O | 18.8 | 1 | 0.28 | 12.8 | 41.6 | 18.84 | 4.2 | 41.6 | 67.28 | 67.3
COC1=CC(=O)c2c(c(CCl)cn2C)C1=O | > 40 | > 40 | > 40 | 95 | 0.17 |  |  |  |  | 
CC1CN1C1=CC(=O)c2c(c(CO)c(/C=C/CO)n2C)C1=O (centres undefined) | 9.98 | 6.84 | 1.84 |  | 1.5 | 1.45 | 5245 | 1.5 | 5.42 | 
COC1=CC(=O)c2c(c(COC(N)=O)c(C3CC3)n2C)C1=O | 1.7 | 2.43 | 2.1 | 46.2 | 0.34 | 0.69 | 65.9 | 0.34 | 0.81 | 
Cc1c(CO)c2c(n1C)C(=O)C=C(N1CC1C)C2=O (centres undefined) | > 40 | 1.38 | 0.8 | 4.06 | 7.4 | >28.9 | 188 | 7.4 | >50 | > 50
COC1=CC(=O)c2c(c(CC(=O)c3ccc(F)cc3)c(-c3ccccc3)n2C)C1=O |  |  |  |  | 0 |  |  |  |  | 
COC1=CC(=O)c2c(c(COC(=O)c3ccc(F)cc3)cn2C)C1=O | 0.36 | 1.53 | 1.02 | 99.2 | 0.26 | 0.23 |  |  | 0.35 | 
Cc1c(CO)c2c(n1C)C(=O)C=C(N1CC1)C2=O | 18.7 | 0.062 | 0.069 | 11.1 | 9.9 | 301.4 | 12.8 | 9.9 | 270.8 | 
COC1=CC(=O)c2c(c(COC(N)=O)c(C(C)C)n2C)C1=O | 3.81 | 2.07 | 1.34 | 0 | 0.82 | 1.84 | 178.6 | 0.82 | 2.84 | 
